# Sampled rows, rich in hits. Any-hit rate of the full collection: about 2.7%.
# BB579 growth dn: growth inhibitors of yeast BB579 in restrictive medium, primary screen, yeast lifespan-shortening project, S. cerevisiae; OD615, 48 h; inhibition, % at 10 µM; actives 0.51% (n = 140,000); AID 804, 2007;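 active means inhibition above a set limit, 3 SD over the mean compound inhibition, cut at about 44% in these data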
#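 Assay system – yeast BB579 (DeaD) · Dosing – single compound dose of 10 µM, 0.25% DMSO final · Detection – OD615 turbidity measurement · Buffer or medium – CSMM-D restrictive synthetic medium containing dextrose (glucose) · Benchmarks – positive control amphotericin B 10 µg/mL · Incubation – 48 h exposure, 30 °C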
# Yeast lifespan up: compounds extending yeast replicative lifespan, primary screen, S. cerevisiae, OD615. S. cerevisiae growth with nicotinamide; deaD strain in restrictive glucose medium. inhibition of the nicotinamide effect, % at 10 µM. actives 0.68% (n = 130,000). AID 775, 2007;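 active means inhibition above a set limit, placed 3 SD over the median of all compounds, cut at about 26% in these data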;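 further: 0% = nicotinamide-treated wells and 100% = cells grown without nicotinamide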
#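 System: DeaD-strain S. cerevisiae / Buffer or medium: CSMM-D, restrictive glucose (dextrose) synthetic minimal medium / Probe or stimulus: nicotinamide, 1.5 mM, co-present with compound / Compound: one concentration, 10 µM, DMSO 0.25% / Incubation: 48 h compound exposure at 30 °C, humidified / Technique: optical density (absorbance) at 615 nm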
# RAM network inh: inhibitors of the yeast RAM network, primary screen, dse1pr::URA3 reporter, 5-FOA selection | S. cerevisiae dse1pr::URA3 reporter, 5-FOA growth OD615, 2 d; analog-sensitive cbk1-as2 kinase mutant strain | inhibition, % at 50 µM | actives 1.8% (n = 190,000) | AID 868, 2007;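 active means inhibition above a set limit, 3 SD over mean compound inhibition, cut at about 8.4% in these data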;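 further: 0% = DMSO-only wells with no growth and 100% = 10 µM 1-NA-PP1 full growth; inhibition rescues growth on 5-FOA so higher OD means more RAM inhibition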
# SDO1 yeast rescue: growth rescue of sdo1-depleted yeast, primary screen, S. cerevisiae, bone marrow failure model; actives 0.21% (n = 140,000); S. cerevisiae sdo1-depleted JHY4D growth rescue, OD600 30 h; active compounds read high; pdr5 snq2 efflux-pump mutant strain; z-score at 10 µM; AID 817, 2007;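 active means z-score above 3 at both the 24 hr and the 30 hr optical density reads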;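 further: z-score against mean and SD of all compound wells on the same plate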
# * hit, by the source's call; · = not tested or not shown; [ ] = remark or other dose.
SMILES,BB579 growth dn,Yeast lifespan up,RAM network inh,SDO1 yeast rescue
COc1ccc(S(=O)(=O)CCC(=O)NCCc2ccc(C)cc2)cc1,-27,-6,-1,0.94
CCSc1nnc(NC(=O)C2(C)Cc3ccccc3C(=O)O2)s1 (stereo not drawn),-3,37*,-1,-1.3
O=C(Oc1ccccc1N1C(=O)CCC1=O)c1ccco1,-23,-14,2,1.2[16.1 µM]
COc1cccc(NC(=O)CSc2nnc(-c3cccc(OC(C)C)c3)n2N)c1,-40,-6,11*,-0.69
COc1ccc(N(C(=O)C(C)C)S(=O)(=O)c2cccc([N+](=O)[O-])c2)cc1,·,·,6,·
COc1ccc2c(c1)c1nnc(SCC(=O)N3C(C)CCCC3C)nc1n2C (stereo not drawn),-40,-3,8,-1.1
CC(=O)N(/N=C/c1cccc(C)c1)c1nc(-c2ccc(Br)cc2)cs1,-86,7,4,-0.12
CCOC(=O)CSc1nnc(COc2cccc(C)c2)o1,·,·,1,·
CC1CC(C)CN(c2ccc(-n3cnnn3)cc2[N+](=O)[O-])C1 (stereo not drawn),-52,-24,1,-1.7
Cc1cc(Nc2ccccc2)nc(NCc2ccccc2)n1,-33,-2,4,-1.8
CCc1ccc(CC2S/C(=C(\C#N)C(C)=O)NC2=O)cc1 (stereo not drawn),-3,44*,3,2.7
CC(C)N(C)S(=O)(=O)c1ccc(Cl)c(C(=O)O)c1,·,·,0,·
O=C(c1ccc(Br)cc1)c1sc(N2CCOCC2)nc1-c1ccccc1,·,·,9.4*,·
N/C(Cc1ccc(Cl)cc1Cl)=N\OC(=O)c1cccs1,100*,-19,-1,-2.2
COc1coc(C(O)CN)cc1=O (stereo not drawn),-42,-3,0,1.4
COc1ccc(/C(N)=N/OC(=O)Cc2ccccc2OC)cc1,-16,-22,3,-1.3
O=C(CSc1ncnc2c1oc1ccccc12)OCc1ccccc1,-71,-8,8.8*,-0.8
O=S(=O)(NCc1ccccc1)c1ccc(S(=O)(=O)N(Cc2cccs2)CC2CCCO2)cc1 (stereo not drawn),-23,2,8.9*,1.2
Fc1ccc(C(CCCn2nnc(-c3cccnc3)n2)c2ccc(F)cc2)cc1,-29,1,10.0*,-0.62
C[C@]12CC[C@@H]3c4ccc(O)cc4CC[C@H]3[C@@H]1CC[C@@H]2OC(=O)CCC(=O)O,-61,57*,2,-0.89
CSc1ccc(/C=N/n2c(Cc3ccc(Br)cc3)n[nH]c2=S)cc1,·,·,10.0*,·
Cc1ccc(C2c3c(C)nn(-c4ccc([N+](=O)[O-])cc4)c3N=C3C(=O)Nc4ccccc4N32)cc1 (stereo not drawn),·,·,9.9*,·
Cc1ccccc1C(=O)NNC1=NCCC1,-22,29*,4,1.2
Cc1nnc(SCC(=O)O)o1,·,·,0,·
Cc1ccc(-c2nc(NCc3ccco3)n(C(=O)c3ccco3)n2)cc1,·,·,7,·
SMILES,BB579 growth dn,Yeast lifespan up,RAM network inh,SDO1 yeast rescue
CCOC(=O)c1sc(NC(=O)CSc2nccc(C)n2)nc1C,·,·,8.5*,·
O=C(c1ccccc1)c1nn(-c2ccccc2)c(=O)cc1C(F)(F)F,-26,45,-2,-1.9
O=C(ONC1=NCCCCC1)c1ccc(Cl)cc1,98*,-20,-1,-2.7
COc1ccc2nc(NC(=S)N(C)C)sc2c1,65*,-11,-1,-1.3
O=C1c2ccccc2N2C(=O)c3ccccc3C2N1O (stereo not drawn),-33,39*,0,-0.01
c1ccc(SSc2ccccc2)cc1,3,28*,1,0.14
CC(C(=O)Nc1ccccc1Sc1ccccc1)N(c1ccccc1)S(C)(=O)=O (stereo not drawn),-27,26,8.4*,-0.36
O=C(CSc1ccc(F)cc1)Nc1ccc(Br)cc1,·,·,1,·
N#Cc1c(N)nc2c3c(sc(=N)c2c1N)NC(=O)CC3c1c(F)cccc1Cl (stereo not drawn),-21,-13,8.8*,-0.86
COc1ccc(NC(=S)NC(NC(=O)/C=C/c2ccccc2)C(Cl)(Cl)Cl)cc1 (stereo not drawn),-41,-12,7,0.04
CCCCCSc1nc2c(c(=O)[nH]c(=O)n2C)n1C,13,58*,0,0.46
CC(C)(C)NC(=O)CN(Cc1cccs1)C(=O)c1csnn1,-22,-1,1,0.58
COc1cc(NC(=O)c2cnn3c(C(F)F)cc(C4CC4)nc23)c(OC)cc1Cl,·,·,0,·
COc1ccc(C(=O)CSc2nnc(-c3cc(C)cc(C)c3)o2)cc1,-28,1,10.0*,-0.73
CCn1c(/N=C/c2ccccc2NS(=O)(=O)c2ccc(C)cc2)nc2ccccc21,-5,50*,0,-1.8
COc1ccc2c(c1)c1nnc(SC)nc1n2C,90*,-12,0,-2.8
O=C(Nc1ccc2c(c1)CCC2)C1COc2ccccc2O1 (stereo not drawn),-9,-14,1,-1.2
CCOc1ccc(Cc2c(Cl)nc(SC)nc2OC)cc1,4,-8,9.4*,-0.19
CCc1nnc(NC(=O)CSc2nnc(COc3cccc(C)c3)o2)s1,-12,27*,2,-0.9
CCNC(=O)c1ccccc1SCc1ccccc1,·,·,0,·
Cn1c(CCCCCN)nc2ccccc21,-1,30*,2,1.6
COc1ccc(Nc2nc(N/N=C/c3ccc(N(C)C)cc3)nc(C)c2[N+](=O)[O-])cc1,-54,5,10.0*,-0.08
O=C(/C=C/c1ccc(Cl)cc1Cl)N1CCN(c2ccc([N+](=O)[O-])c(N3CCOCC3)c2)CC1,-4,1,3,1.2
COC(=O)c1ccc(-c2ccc(CNCC(O)c3ccccc3)o2)cc1 (stereo not drawn),12,-25,2,0.5
O=C(CSc1nc(-c2ccccc2)cc(C(F)(F)F)n1)NCCN1CCOCC1,25,1,2,0.58
NNC(=O)c1sccc1OCc1ccc(Cl)cc1,·,·,0,·
COc1ccc(Cn2nnnc2C(C(C)C)N2CCc3ccccc32)cc1 (stereo not drawn),-7,8,11*,-1.5
CNc1nnc(-c2cc3cc(Cl)ccc3oc2=O)s1,57*,-12,4,-0.58
CC(C)(C)C1CCc2[nH]nc(C(=O)O)c2C1 (stereo not drawn),-33,62*,1,0.42
